In ChEMBL document CHEMBL1148012, “Synthesis, inhibition and binding of simple non-nitrogen inhibitors of monoamine transporters” (Bioorg Med Chem, 2007):

Assays:
[1] = target: T1, Sodium-dependent dopamine transporter (Homo sapiens, UniProt Q01959); experiment: Displacement of [125I]RTI55 from human DAT expressed in COS1 cell membrane; assay type: cell membranes, COS-1
Method in brief: (§1)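 Membranes from COS-1 cells stably transfected with hDAT or hSERT (pIRES, blasticidin selection), homogenised and washed, resuspended in PBSCM. Filtration onto PEI-soaked GF/B filters, scintillation counting.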

[2] = target: T2, Sodium-dependent serotonin transporter (Homo sapiens, UniProt P31645); experiment: Displacement of [125I]RTI55 from human SERT expressed in COS1 cell membrane; assay type: cell membranes, COS-1; method in brief: as §1
[3] = target: T3, Sodium-dependent noradrenaline transporter (Homo sapiens, UniProt P23975); experiment: Displacement of [125I]RTI55 from human NET expressed in COS1 cell membrane; assay type: cell membranes, COS-1
[4] = target: T1, Sodium-dependent dopamine transporter; experiment: Inhibition of [3H]DA uptake in human DAT expressed in COS1 cell membrane; assay type: functional, cell-based, COS-1
Method in brief: (§2)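 Intact COS-1 cells stably expressing hDAT, grown two days at 37 °C, washed in PBSCM pH 7.4. Drug dilutions preincubated 30 min, then 30–100 nM [3H]DA added with drug. Uptake 10 min at 20 °C, stopped by aspiration and washing. Accumulated radioactivity counted after solubilising cells in scintillant. IC50 determined.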

[5] = target: T3, Sodium-dependent noradrenaline transporter; experiment: Inhibition of [3H]DA uptake in human NET expressed in COS1 cell membrane; assay type: functional, cell-based, COS-1
[6] = target: T2, Sodium-dependent serotonin transporter; experiment: Inhibition of [3H]SER uptake in human SERT expressed in COS1 cell membrane; assay type: functional, cell-based, COS-1
Method in brief: as §2, with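 “hSERT,” for “hDAT,”, “[3H]5-HT” for “[3H]DA”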

T1 sequence (Q01959 whole entry): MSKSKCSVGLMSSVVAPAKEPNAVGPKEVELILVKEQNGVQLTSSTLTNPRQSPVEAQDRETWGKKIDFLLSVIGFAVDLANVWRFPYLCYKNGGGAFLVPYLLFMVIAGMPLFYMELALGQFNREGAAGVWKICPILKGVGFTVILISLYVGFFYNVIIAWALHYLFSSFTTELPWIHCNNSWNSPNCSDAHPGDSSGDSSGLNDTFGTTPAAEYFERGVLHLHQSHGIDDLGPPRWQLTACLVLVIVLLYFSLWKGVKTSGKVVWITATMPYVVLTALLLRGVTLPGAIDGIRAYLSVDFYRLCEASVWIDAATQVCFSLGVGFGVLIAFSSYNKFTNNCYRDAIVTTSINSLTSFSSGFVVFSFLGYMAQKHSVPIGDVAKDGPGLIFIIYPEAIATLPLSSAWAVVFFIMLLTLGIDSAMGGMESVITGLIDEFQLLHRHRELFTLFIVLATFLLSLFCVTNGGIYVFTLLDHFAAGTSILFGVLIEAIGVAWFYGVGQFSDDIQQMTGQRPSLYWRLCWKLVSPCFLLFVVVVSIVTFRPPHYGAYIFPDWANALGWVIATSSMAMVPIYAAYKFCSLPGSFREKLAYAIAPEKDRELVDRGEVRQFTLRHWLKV
T2 sequence (P31645 whole entry): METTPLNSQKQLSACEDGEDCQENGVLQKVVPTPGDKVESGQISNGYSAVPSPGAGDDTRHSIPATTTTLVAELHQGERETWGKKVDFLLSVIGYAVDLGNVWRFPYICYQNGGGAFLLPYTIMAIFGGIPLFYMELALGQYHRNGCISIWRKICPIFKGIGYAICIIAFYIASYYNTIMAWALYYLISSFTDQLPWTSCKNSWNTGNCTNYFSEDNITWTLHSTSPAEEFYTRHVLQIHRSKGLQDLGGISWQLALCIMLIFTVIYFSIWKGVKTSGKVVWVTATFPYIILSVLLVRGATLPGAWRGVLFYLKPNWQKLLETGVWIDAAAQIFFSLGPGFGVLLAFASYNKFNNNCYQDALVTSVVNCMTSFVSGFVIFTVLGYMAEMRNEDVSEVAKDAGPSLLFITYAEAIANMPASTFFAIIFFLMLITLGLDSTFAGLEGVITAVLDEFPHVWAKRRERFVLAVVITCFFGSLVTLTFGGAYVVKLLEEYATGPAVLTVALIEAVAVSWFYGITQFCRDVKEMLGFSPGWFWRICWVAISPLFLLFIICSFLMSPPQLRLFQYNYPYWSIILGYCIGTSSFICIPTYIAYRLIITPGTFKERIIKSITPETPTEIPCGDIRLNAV
T3 sequence (P23975 whole entry): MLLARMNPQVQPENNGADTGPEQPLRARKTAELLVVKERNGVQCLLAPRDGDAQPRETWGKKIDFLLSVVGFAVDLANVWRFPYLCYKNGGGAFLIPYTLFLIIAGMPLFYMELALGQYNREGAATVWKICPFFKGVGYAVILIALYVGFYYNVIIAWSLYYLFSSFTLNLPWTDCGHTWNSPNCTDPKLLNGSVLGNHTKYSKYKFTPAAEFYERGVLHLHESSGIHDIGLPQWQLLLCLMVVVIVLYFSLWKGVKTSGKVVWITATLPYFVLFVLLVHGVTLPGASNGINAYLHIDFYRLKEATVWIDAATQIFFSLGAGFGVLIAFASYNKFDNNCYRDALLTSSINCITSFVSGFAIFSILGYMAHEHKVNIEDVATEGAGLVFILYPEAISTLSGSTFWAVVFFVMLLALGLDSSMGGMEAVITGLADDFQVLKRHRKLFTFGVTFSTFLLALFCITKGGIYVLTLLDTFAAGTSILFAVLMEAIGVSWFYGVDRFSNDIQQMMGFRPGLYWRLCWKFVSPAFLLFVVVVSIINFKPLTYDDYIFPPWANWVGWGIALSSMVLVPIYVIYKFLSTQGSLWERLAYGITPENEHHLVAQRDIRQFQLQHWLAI

## COC(=O)c1ccccc1-c1ccc2ccccc2c1
[1]
  Ki: 4.06 µM
[2]
  Ki: 620 µM
[3]
  Ki: 46.7 µM

## COC(=O)[C@@H]1CCCCC[C@@H]1c1ccc(-c2ccccc2)cc1
[1]
  Ki: 313 µM
[2]
  Ki: 73 µM
[3]
  Ki: 51 µM

## COC(=O)C1=C(c2cccc(Cl)c2)CCCC1
[1]
  Ki: 22 µM
[2]
  Ki: 1180 µM
[3]
  Ki: 339 µM
[4]
  Ki: 26 µM
[5]
  Ki: 871 µM

## COC(=O)C1=C(c2ccc3ccccc3c2)CCCC1
[1]
  Ki: 12 µM
[2]
  Ki: 109 µM
[3]
  Ki: 81 µM
[4]
  Ki: 1.5 µM
[5]
  Ki: 10 µM

## COC(=O)C1=C(c2ccc(-c3ccccc3)cc2)CCCC1
[1]
  Ki: 264 µM
[2]
  Ki: 841 µM
[3]
  Ki: 215 µM

## COC(=O)C1=C(c2ccc(C(C)(C)C)cc2)CCCC1
[1]
  Ki: 605 µM
[2]
  Ki: 2250 µM
[3]
  Ki: 1100 µM

## COC(=O)C1=C(c2ccc(-c3ccccc3)cc2)CCCCC1
[1]
  Ki: 2 µM
[2]
  Ki: 32 µM
[3]
  Ki: 13 µM
[4]
  Ki: 0.81 µM
[5]
  Ki: 3.9 µM

## C/C=C/C1=C(c2ccc(Cl)c(Cl)c2)CCCC1
[1]
  Ki: 11 µM
[2]
  Ki: 381 µM
[3]
  Ki: 255 µM
[4]
  Ki: 42 µM

## COC(=O)C1=C(c2ccc(C(C)(C)C)cc2)CCCCC1
[1]
  Ki: 884 µM
[2]
  Ki: 1040 µM
[3]
  Ki: 62 µM

## COC(=O)C1=C(c2cccc(Cl)c2)CCC1
[1]
  Ki: 34 µM
[2]
  Ki: 2240 µM
[3]
  Ki: 470 µM
[4]
  Ki: 3.3 µM
[5]
  Ki: 285 µM

## COC(=O)C1=C(c2ccc(OC)cc2)CCC1
[1]
  Ki: 140 µM
[2]
  Ki: 2690 µM
[3]
  Ki: 550 µM
[4]
  Ki: 6.3 µM
[5]
  Ki: 1390 µM

## COC(=O)C1=C(c2cccc(N)c2)CCC1
[1]
  Ki: 875 µM
[2]
  Ki: 1950 µM
[3]
  Ki: 1320 µM
[4]
  Ki: 121 µM
[6]
  Ki: 2.9 mM
[5]
  Ki: 247 µM

## COC(=O)C1=C(c2ccc([N+](=O)[O-])cc2)CCC1
[1]
  Ki: 6.54 µM
[2]
  Ki: 1140 µM
[3]
  Ki: 111 µM

## COC(=O)C1=C(c2ccc(OC(F)(F)F)cc2)CCC1
[1]
  Ki: 2650 µM
[2]
  Ki: 3800 µM
[3]
  Ki: 2880 µM

## COC(=O)C1=C(c2ccc(C(C)=O)cc2)CCC1
[1]
  Ki: 335 µM
[2]
  Ki: 296 µM
[3]
  Ki: 240 µM
[4]
  Ki: 49 µM
[6]
  Ki: 1.16 mM
[5]
  Ki: 646 µM

## COC(=O)C1=C(c2ccc(Cl)cc2)CCCC1
[1]
  Ki: 85 µM
[2]
  Ki: 1860 µM
[3]
  Ki: 993 µM
[4]
  Ki: 0.589 µM
[5]
  Ki: 314 µM

## COC(=O)C1=C(c2cccc([N+](=O)[O-])c2)CCCC1
[1]
  Ki: 239 µM
[2]
  Ki: 28.7 µM
[3]
  Ki: 121 µM

## COC(=O)C1=C(c2ccc(Cl)c(Cl)c2)CCCCC1
[1]
  Ki: 1.36 µM
[2]
  Ki: 149 µM
[3]
  Ki: 15 µM
[4]
  Ki: 0.515 µM
[5]
  Ki: 4.72 µM

## COC(=O)[C@@H]1CCCC[C@@H]1c1ccccc1
[1]
  Ki: 975 µM
[2]
  Ki: 1510 µM
[3]
  Ki: 1360 µM

## COC(=O)[C@@H]1CCCC[C@@H]1c1ccc(-c2ccccc2)cc1
[1]
  Ki: 830 µM
[2]
  Ki: 390 µM
[3]
  Ki: 658 µM

## COC(=O)C1=C(c2ccccc2)CCCC1
[1]
  Ki: 630 µM
[2]
  Ki: 668 µM
[3]
  Ki: 2500 µM

## COC(=O)C1=C(c2cccc(C(F)(F)F)c2)CCCC1
[1]
  Ki: 1050 µM
[2]
  Ki: 5020 µM
[3]
  Ki: 2110 µM

## COC(=O)[C@@H]1CCCCC[C@@H]1c1ccc(C(C)(C)C)cc1
[1]
  Ki: 1140 µM
[2]
  Ki: 1800 µM
[3]
  Ki: 94 µM

## CCOC(=O)C1=C(c2ccc(Cl)c(Cl)c2)CCNC1
[1]
  Ki: 0.922 µM
[2]
  Ki: 0.217 µM
[3]
  Ki: 2.5 µM

## COC(=O)C1=C(c2ccc(Cl)c(Cl)c2)CCC1
[1]
  Ki: 1.9 µM
[2]
  Ki: 785 µM
[3]
  Ki: 11 µM
[4]
  Ki: 5.5 µM
[5]
  Ki: 28 µM

## CCOC(=O)C1=C(c2ccc3ccccc3c2)CCNC1
[1]
  Ki: 0.079 µM
[2]
  Ki: 0.44 µM
[3]
  Ki: 0.268 µM

## COC(=O)[C@@H]1CCCC[C@@H]1c1cccc(C(F)(F)F)c1
[1]
  Ki: 569 µM
[2]
  Ki: 1910 µM
[3]
  Ki: 991 µM

## COC(=O)[C@@H]1CCCC[C@@H]1c1ccc(C(C)(C)C)cc1
[1]
  Ki: 766 µM
[2]
  Ki: 9120 µM
[3]
  Ki: 675 µM

## COC(=O)[C@@H]1CCCC[C@@H]1c1ccc(C(F)(F)F)cc1
[1]
  Ki: 222 µM
[2]
  Ki: 185 µM
[3]
  Ki: 439 µM

## COC(=O)C1=C(c2ccc(Cl)cc2)CCC1
[1]
  Ki: 18 µM
[2]
  Ki: 2840 µM
[3]
  Ki: 420 µM
[4]
  Ki: 2.1 µM
[5]
  Ki: 178 µM

## COC(=O)C1=C(c2ccc(O)cc2)CCCC1
[1]
  Ki: 231 µM
[2]
  Ki: 573 µM
[3]
  Ki: 675 µM
[5]
  Ki: 499 µM

## COC(=O)C1=C(c2ccc(Cl)c(Cl)c2)CCCC1
[1]
  Ki: 2.1 µM
[2]
  Ki: 228 µM
[3]
  Ki: 14 µM
[4]
  Ki: 0.625 µM
[5]
  Ki: 4.9 µM

## COC(=O)C1=C(c2ccc3ccccc3c2)CCC1
[1]
  Ki: 4.1 µM
[2]
  Ki: 417 µM
[3]
  Ki: 39 µM
[4]
  Ki: 7 µM
[5]
  Ki: 26 µM

## COC(=O)C1=C(c2ccc(C(C)(C)C)cc2)CCC1
[1]
  Ki: 302 µM
[2]
  Ki: 1460 µM
[3]
  Ki: 789 µM

## COC(=O)C1=C(c2cccc(Cl)c2)CCCCC1
[1]
  Ki: 22 µM
[2]
  Ki: 463 µM
[3]
  Ki: 85 µM
[4]
  Ki: 3.78 µM

## CCOC(=O)C1=C(c2cccc([N+](=O)[O-])c2)CCNC1
[1]
  Ki: 20.6 µM
[2]
  Ki: 3 µM
[3]
  Ki: 10 µM

## COC(=O)C1=C(c2ccc(OC(F)(F)F)cc2)CCCC1
[1]
  Ki: 1660 µM
[2]
  Ki: 4680 µM
[3]
  Ki: 2540 µM

## COC(=O)C1=C(c2ccc(S(C)(=O)=O)cc2)CCC1
[2]
  Ki: 3390 µM

## COC(=O)C1=C(c2ccc(Cl)cc2)CCCCC1
[1]
  Ki: 15 µM
[2]
  Ki: 706 µM
[3]
  Ki: 84 µM
[4]
  Ki: 2.2 µM
[5]
  Ki: 20 µM

## COC(=O)C1=C(c2ccc3ccccc3c2)CCCCC1
[1]
  Ki: 392 µM
[2]
  Ki: 532 µM
[3]
  Ki: 68 µM

## COC(=O)C1=C(c2ccc(C(F)(F)F)cc2)CCCC1
[1]
  Ki: 590 µM
[2]
  Ki: 4710 µM
[3]
  Ki: 2020 µM

## COC(=O)[C@@H]1CCCC[C@@H]1c1ccc(OC(F)(F)F)cc1
[1]
  Ki: 1180 µM
[2]
  Ki: 605 µM
[3]
  Ki: 719 µM

## COC(=O)[C@@H]1CN(C)CC[C@@H]1c1ccc(I)cc1 (racemic)
[1]
  Ki: 0.323 µM
[2]
  Ki: 0.287 µM
[3]
  Ki: 0.855 µM

## COC(=O)[C@@H]1CN(C)CC[C@H]1c1ccc(I)cc1 (racemic)
[1]
  Ki: 1.25 µM
[2]
  Ki: 2.81 µM
[3]
  Ki: 2.3 µM

## COC(=O)[C@@H]1CN(C)CC[C@@H]1c1ccccc1 (racemic)
[1]
  Ki: 8.51 µM
[2]
  Ki: 27 µM
[3]
  Ki: 35.2 µM

## COC(=O)[C@@H]1CN(C)CC[C@H]1c1ccccc1 (racemic)
[1]
  Ki: 17.4 µM
[2]
  Ki: 46.7 µM
[3]
  Ki: 36.3 µM

## COC(=O)[C@@H]1CN(C)CC[C@@H]1c1ccc(Cl)c(Cl)c1 (stereo in doubt)
[1]
  Ki: 59.4 µM
[3]
  Ki: 41.6 µM

## COC(=O)[C@@H]1CN(C)CC[C@@H]1c1ccc(Cl)c(Cl)c1 (stereo in doubt; 3a)
[1]
  Ki: 0.322 µM
[3]
  Ki: 3.91 µM

## COC(=O)[C@H]1[C@@H](c2ccc(I)cc2)C[C@H]2CC[C@@H]1N2C [IODINE 2BETA-CARBOMETHOXY-3BETA-(4 IODOPHENYL)-TROPANE]
[1]
  Ki: 0.004 µM
[2]
  Ki: 0.006 µM
[3]
  Ki: 0.034 µM
[4]
  Ki: 0.009 µM
[6]
  Ki: 4e-06 mM
[5]
  Ki: 0.01 µM
